Measurements as given in ChEMBL document CHEMBL5136968, “Posttranslational modifications of α-conotoxins: sulfotyrosine and C-terminal amidation stabilise structures and increase acetylcholine receptor binding” (RSC Med Chem, 2021).
Positions of bridges follow the written chain, without caps; N, C: chain ends. Non-standard residues stand in square brackets, D forms with d. Residues, ends and D or L forms follow the SMILES beside them. sY = N[C@@H](Cc1ccc(OS(=O)(=O)O)cc1)C(=O)O

Legend:
[1] = Displacement of [3H]-epibatidine from Aplysia californica Acetylcholine-binding protein measured after 1 hr by liquid scintillation counter
In short: (§1)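 Recombinant AChBP expressed in E. coli (IPTG induction, 16 °C), coated onto wells at 1 ng μL−1. Incubated 1 h at 4 °C with [3H]-epibatidine (1 nM final) and increasing peptide in PBS with 0.05% BSA. Unbound ligand washed off; bound radioactivity counted by liquid scintillation. One-site competition fit gives Ki. Triplicate, three independent experiments; pKi as mean with 95% CI.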

[2] = target: Acetylcholine-binding protein (Lymnaea stagnalis, UniProt P58154); test: Displacement of [3H]-epibatidine from Lymnaea stagnalis Acetylcholine-binding protein measured after 1 hr by liquid scintillation counter; in short: as §1
Chain of Acetylcholine-binding protein (P58154 whole entry): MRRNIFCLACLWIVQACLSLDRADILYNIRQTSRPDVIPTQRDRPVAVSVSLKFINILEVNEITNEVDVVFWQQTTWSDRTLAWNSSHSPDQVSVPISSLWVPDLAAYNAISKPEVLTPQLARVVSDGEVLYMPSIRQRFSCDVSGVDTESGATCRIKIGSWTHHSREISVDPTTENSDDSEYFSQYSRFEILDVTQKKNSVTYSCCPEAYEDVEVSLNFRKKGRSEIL

[3] = target: Neuronal acetylcholine receptor; alpha3/beta4 (Homo sapiens, UniProt P30926+P32297); test: Antagonist activity at human alpha3beta4 nAChR in SH-SY5Y cells assessed as inhibition of calcium flux by FLIPR assay; assay type: cell-based
Chain of Neuronal acetylcholine receptor; alpha3/beta4 (P30926 whole entry): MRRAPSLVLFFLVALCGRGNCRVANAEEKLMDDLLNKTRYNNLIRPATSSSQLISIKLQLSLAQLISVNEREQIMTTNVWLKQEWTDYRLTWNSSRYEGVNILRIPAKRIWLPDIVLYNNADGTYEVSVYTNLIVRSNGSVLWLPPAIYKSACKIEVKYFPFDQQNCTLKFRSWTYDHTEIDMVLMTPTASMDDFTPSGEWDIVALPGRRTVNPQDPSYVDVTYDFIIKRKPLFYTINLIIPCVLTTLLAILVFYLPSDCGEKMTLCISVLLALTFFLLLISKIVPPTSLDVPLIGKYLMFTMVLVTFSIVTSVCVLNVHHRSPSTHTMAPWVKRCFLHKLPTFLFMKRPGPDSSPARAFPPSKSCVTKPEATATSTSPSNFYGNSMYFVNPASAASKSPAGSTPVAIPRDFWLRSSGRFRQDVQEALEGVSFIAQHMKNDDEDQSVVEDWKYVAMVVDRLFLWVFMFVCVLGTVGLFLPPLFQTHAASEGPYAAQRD
Chain of Neuronal acetylcholine receptor; alpha3/beta4 (P32297 whole entry): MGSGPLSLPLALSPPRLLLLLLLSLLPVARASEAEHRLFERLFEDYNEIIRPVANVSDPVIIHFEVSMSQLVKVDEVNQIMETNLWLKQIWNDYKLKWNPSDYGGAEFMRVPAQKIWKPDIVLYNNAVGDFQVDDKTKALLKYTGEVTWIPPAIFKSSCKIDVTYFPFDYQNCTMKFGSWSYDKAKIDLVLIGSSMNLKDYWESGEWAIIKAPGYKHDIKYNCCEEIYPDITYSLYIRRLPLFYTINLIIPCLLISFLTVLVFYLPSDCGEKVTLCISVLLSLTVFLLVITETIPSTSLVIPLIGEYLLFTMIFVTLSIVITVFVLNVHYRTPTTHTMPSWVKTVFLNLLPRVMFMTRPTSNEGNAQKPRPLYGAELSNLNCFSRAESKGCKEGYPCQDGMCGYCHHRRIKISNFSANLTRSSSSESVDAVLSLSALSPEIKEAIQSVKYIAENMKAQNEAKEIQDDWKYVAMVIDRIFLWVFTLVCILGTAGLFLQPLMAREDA
In short: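 SH-SY5Y cells (endogenous α3β4), grown in RPMI with 15% FBS, plated 100 000/well and cultured 48 h. Loaded with calcium 4 dye for 30 min at 37 °C. Peptides in PSS (pH 7.4) added 10 min before nicotine 30 μM. Fluorescence read at 470–495 nm excitation, 515–575 nm emission, every 1 s. Normalised to maximal nicotine response; four-parameter Hill fit; pIC50. Triplicate, three independent experiments.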

Compound | pKi [1] | Ki [2] | IC50 [3]
C[C@@H]1NC(=O)[C@H](C)NC(=O)[C@@H]2CSSC[C@H](NC(=O)CNC(=O)CN)C(=O)N[C@@H](CSSC[C@@H](C(N)=O)NC(=O)[C@H](Cc3ccc(OS(=O)(=O)O)cc3)NC(=O)[C@H](CC(=O)O)NC(=O)[C@H](CCC(N)=O)NC(=O)[C@H](CC(N)=O)NC(=O)[C@H](CC(N)=O)NC1=O)C(=O)N[C@@H](CO)C(=O)N[C@@H](Cc1cnc[nH]1)C(=O)N1CCC[C@H]1C(=O)N[C@@H](C)C(=O)N2 | 9.4 | 5.37 µM | 
C[C@@H]1NC(=O)[C@H](C)NC(=O)[C@@H]2CSSC[C@H](NC(=O)CNC(=O)CN)C(=O)N[C@@H](CSSC[C@@H](C(=O)O)NC(=O)[C@H](Cc3ccc(O)cc3)NC(=O)[C@H](CC(=O)O)NC(=O)[C@H](CCC(N)=O)NC(=O)[C@H](CC(N)=O)NC(=O)[C@H](CC(N)=O)NC1=O)C(=O)N[C@@H](CO)C(=O)N[C@@H](Cc1cnc[nH]1)C(=O)N1CCC[C@H]1C(=O)N[C@@H](C)C(=O)N2 | 8 | > 100 µM | 
C[C@@H]1NC(=O)[C@H](C)NC(=O)[C@@H]2CSSC[C@H](NC(=O)CNC(=O)CN)C(=O)N[C@@H](CSSC[C@@H](C(N)=O)NC(=O)[C@H](Cc3ccc(O)cc3)NC(=O)[C@H](CC(=O)O)NC(=O)[C@H](CCC(N)=O)NC(=O)[C@H](CC(N)=O)NC(=O)[C@H](CC(N)=O)NC1=O)C(=O)N[C@@H](CO)C(=O)N[C@@H](Cc1cnc[nH]1)C(=O)N1CCC[C@H]1C(=O)N[C@@H](C)C(=O)N2 | 8.96 | 24.5 µM | 
C[C@@H]1NC(=O)[C@H](C)NC(=O)[C@@H]2CSSC[C@H](NC(=O)CNC(=O)CN)C(=O)N[C@@H](CSSC[C@@H](C(=O)O)NC(=O)[C@H](Cc3ccc(OS(=O)(=O)O)cc3)NC(=O)[C@H](CC(=O)O)NC(=O)[C@H](CCC(N)=O)NC(=O)[C@H](CC(N)=O)NC(=O)[C@H](CC(N)=O)NC1=O)C(=O)N[C@@H](CO)C(=O)N[C@@H](Cc1cnc[nH]1)C(=O)N1CCC[C@H]1C(=O)N[C@@H](C)C(=O)N2 | 8.66 | > 100 µM | 
CSCC[C@@H]1NC(=O)[C@H](CC(N)=O)NC(=O)[C@@H]2CSSC[C@H](NC(=O)CN)C(=O)N[C@@H](CSSC[C@@H](C(N)=O)NC(=O)[C@H](Cc3ccc(O)cc3)NC(=O)[C@H](CC(=O)O)NC(=O)[C@@H]3CCCN3C(=O)[C@H](CC(N)=O)NC(=O)[C@H](CC(N)=O)NC1=O)C(=O)N[C@@H](CO)C(=O)N[C@@H](CC(=O)O)C(=O)N1CCC[C@H]1C(=O)N[C@@H](CCCNC(=N)N)C(=O)N2 (H-GCCSDPRCNMNNPDYC-NH2; disulfide 2-8, 3-16) | 7.57 | > 100 µM | 0.347 µM
CSCC[C@@H]1NC(=O)[C@H](CC(N)=O)NC(=O)[C@@H]2CSSC[C@H](NC(=O)CN)C(=O)N[C@@H](CSSC[C@@H](C(=O)O)NC(=O)[C@H](Cc3ccc(O)cc3)NC(=O)[C@H](CC(=O)O)NC(=O)[C@@H]3CCCN3C(=O)[C@H](CC(N)=O)NC(=O)[C@H](CC(N)=O)NC1=O)C(=O)N[C@@H](CO)C(=O)N[C@@H](CC(=O)O)C(=O)N1CCC[C@H]1C(=O)N[C@@H](CCCNC(=N)N)C(=O)N2 (H-GCCSDPRCNMNNPDYC-OH; disulfide 2-8, 3-16) | 6 | > 100 µM | 1.35 µM
CSCC[C@@H]1NC(=O)[C@H](CC(N)=O)NC(=O)[C@@H]2CSSC[C@H](NC(=O)CN)C(=O)N[C@@H](CSSC[C@@H](C(N)=O)NC(=O)[C@H](Cc3ccc(OS(=O)(=O)O)cc3)NC(=O)[C@H](CC(=O)O)NC(=O)[C@@H]3CCCN3C(=O)[C@H](CC(N)=O)NC(=O)[C@H](CC(N)=O)NC1=O)C(=O)N[C@@H](CO)C(=O)N[C@@H](CC(=O)O)C(=O)N1CCC[C@H]1C(=O)N[C@@H](CCCNC(=N)N)C(=O)N2 (H-GCCSDPRCNMNNPD[sY]C-NH2; disulfide 2-8, 3-16) | 8.38 | > 100 µM | 0.0646 µM
CSCC[C@@H]1NC(=O)[C@H](CC(N)=O)NC(=O)[C@@H]2CSSC[C@H](NC(=O)CN)C(=O)N[C@@H](CSSC[C@@H](C(=O)O)NC(=O)[C@H](Cc3ccc(OS(=O)(=O)O)cc3)NC(=O)[C@H](CC(=O)O)NC(=O)[C@@H]3CCCN3C(=O)[C@H](CC(N)=O)NC(=O)[C@H](CC(N)=O)NC1=O)C(=O)N[C@@H](CO)C(=O)N[C@@H](CC(=O)O)C(=O)N1CCC[C@H]1C(=O)N[C@@H](CCCNC(=N)N)C(=O)N2 (H-GCCSDPRCNMNNPD[sY]C-OH; disulfide 2-8, 3-16) | 6.5 | > 100 µM | 0.501 µM
